Peptide text beside a SMILES is read from it.
Key:
Klebsiella pneumoniae [1] = assay: Synergistic antibacterial activity against Klebsiella pneumoniae ATCC BAA-1705 fractional inhibitory concentration incubated for 24 hrs in presence of clindamycin by checkerboard assay; type: functional
Method in brief: (§1)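 Checkerboard assay in MH broth. Inoculum from an LB overnight culture set to 0.5 McFarland and diluted 1/150. […] Each agent was also titrated alone. Incubation 24 h at 37 °C. FIC = combination MIC/individual MIC; FICI = sum of the FICs. Triplicate.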

Klebsiella pneumoniae [2] = assay: Synergistic antibacterial activity against Klebsiella pneumoniae ATCC BAA-1705 fractional inhibitory concentration incubated for 24 hrs in presence of vancomycin by checkerboard assay; type: functional; method in brief: as §1
Klebsiella pneumoniae [3] = assay: Synergistic antibacterial activity against Klebsiella pneumoniae ATCC BAA-1705 fractional inhibitory concentration index incubated for 24 hrs in presence of kanamycin by checkerboard assay; type: functional; method in brief: as §1
Klebsiella pneumoniae [4] = assay: Synergistic antibacterial activity against Klebsiella pneumoniae ATCC BAA-1705 fractional inhibitory concentration incubated for 24 hrs in presence of kanamycin by checkerboard assay; type: functional; method in brief: as §1
Klebsiella pneumoniae [5] = assay: Synergistic antibacterial activity against Klebsiella pneumoniae ATCC BAA-1705 fractional inhibitory concentration index incubated for 24 hrs in presence of daptomycin by checkerboard assay; type: functional; method in brief: as §1
Klebsiella pneumoniae [6] = assay: Synergistic antibacterial activity against Klebsiella pneumoniae ATCC BAA-1705 fractional inhibitory concentration incubated for 24 hrs in presence of metronidazole by checkerboard assay; type: functional
Method in brief: (§2)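 Checkerboard assay. Inoculum from an LB overnight culture at 0.5 McFarland, diluted 1/150 in MH media. […] Incubated 37 °C for 24 h. FICI = MIC combination/MIC alone summed over both agents. Triplicate.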

Escherichia coli [7] = assay: Synergistic antibacterial activity against Escherichia coli ATCC 25922 fractional inhibitory concentration index incubated for 24 hrs in presence of polymyxin B by checkerboard assay; type: functional; method in brief: as §1
Staphylococcus aureus [8] = assay: Synergistic antibacterial activity against methicillin resistant Staphylococcus aureus ATCC BAA-1556 assessed as fractional inhibitory concentration index incubated for 24 hrs in presence of clindamycin by checkerboard assay; type: functional; method in brief: as §2
Escherichia coli [9] = assay: Synergistic antibacterial activity against Escherichia coli ATCC 25922 assessed as fractional inhibitory concentration index incubated for 24 hrs in presence of clindamycin by checkerboard assay; type: functional; method in brief: as §1
Escherichia coli [10] = assay: Synergistic antibacterial activity against Escherichia coli ATCC 25922 fractional inhibitory concentration incubated for 24 hrs in presence of levofloxacin by checkerboard assay; type: functional; method in brief: as §1
Pseudomonas aeruginosa [11] = assay: Synergistic antibacterial activity against Pseudomonas aeruginosa ATCC […] fractional inhibitory concentration incubated for 24 hrs in presence of meropenem by checkerboard assay; type: functional
Escherichia coli [12] = assay: Synergistic antibacterial activity against Escherichia coli ATCC 25922 fractional inhibitory concentration index incubated for 24 hrs in presence of levofloxacin by checkerboard assay; type: functional; method in brief: as §1
Klebsiella pneumoniae [13] = assay: Synergistic antibacterial activity against Klebsiella pneumoniae ATCC BAA-1705 fractional inhibitory concentration incubated for 24 hrs in presence of Ciprofloxacin by checkerboard assay; type: functional; method in brief: as §1
Escherichia coli [14] = assay: Synergistic antibacterial activity against Escherichia coli ATCC 25922 fractional inhibitory concentration incubated for 24 hrs in presence of polymyxin B by checkerboard assay; type: functional; method in brief: as §1
Pseudomonas aeruginosa [15] = assay: Synergistic antibacterial activity against Pseudomonas aeruginosa ATCC […] fractional inhibitory concentration index incubated for 24 hrs in presence of levofloxacin by checkerboard assay; type: functional
Escherichia coli [16] = assay: Synergistic antibacterial activity against Escherichia coli ATCC 25922 assessed as fractional inhibitory concentration incubated for 24 hrs in presence of tetracycline by checkerboard assay; type: functional; method in brief: as §1
Pseudomonas aeruginosa [17] = assay: Synergistic antibacterial activity against Pseudomonas aeruginosa ATCC […] fractional inhibitory concentration incubated for 24 hrs in presence of daptomycin by checkerboard assay; type: functional
Staphylococcus aureus [18] = assay: Synergistic antibacterial activity against methicillin resistant Staphylococcus aureus ATCC BAA-1556 assessed as fractional inhibitory concentration incubated for 24 hrs in presence of clindamycin by checkerboard assay; type: functional; method in brief: as §2
Staphylococcus aureus [19] = assay: Synergistic antibacterial activity against methicillin resistant Staphylococcus aureus ATCC BAA-1556 incubated for 24 hrs in presence of vancomycin by checkerboard assay; type: functional; method in brief: as §2
Escherichia coli [20] = assay: Synergistic antibacterial activity against Escherichia coli ATCC 25922 fractional inhibitory concentration incubated for 24 hrs in presence of kanamycin by checkerboard assay; type: functional; method in brief: as §1
Klebsiella pneumoniae [21] = assay: Synergistic antibacterial activity against Klebsiella pneumoniae ATCC BAA-1705 assessed as fractional inhibitory concentration index incubated for 24 hrs in presence of tobramycin by checkerboard assay; type: functional; method in brief: as §1
Escherichia coli [22] = assay: Synergistic antibacterial activity against Escherichia coli ATCC 25922 incubated for 24 hrs in presence of tetracycline by checkerboard assay; type: functional; method in brief: as §1
Escherichia coli [23] = assay: Synergistic antibacterial activity against Escherichia coli ATCC 25922 assessed as fractional inhibitory concentration incubated for 24 hrs in presence of clindamycin by checkerboard assay; type: functional; method in brief: as §1
Escherichia coli [24] = assay: Synergistic antibacterial activity against Escherichia coli ATCC 25922 fractional inhibitory concentration index incubated for 24 hrs in presence of kanamycin by checkerboard assay; type: functional; method in brief: as §1
Klebsiella pneumoniae [25] = assay: Synergistic antibacterial activity against Klebsiella pneumoniae ATCC BAA-1705 fractional inhibitory concentration incubated for 24 hrs in presence of daptomycin by checkerboard assay; type: functional; method in brief: as §1
[26] = Therapeutic index, ratio of HC50 for human RBC to MIC for methicillin resistant Staphylococcus aureus ATCC BAA-1556
Method in brief: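 Human RBCs washed in PBS pH 7.4 and mixed 1:1 with two-fold peptide dilutions (4% v/v suspension), 2 h at 37 °C. Hemoglobin in supernatant read at 567 nm against PBS (0%) and 1% Triton X-100 (100%). HC50 is the concentration giving 50% hemolysis. Index is HC50 divided by MIC against MRSA.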

Klebsiella pneumoniae [27] = assay: Synergistic antibacterial activity against Klebsiella pneumoniae ATCC BAA-1705 fractional inhibitory concentration index incubated for 24 hrs in presence of levofloxacin by checkerboard assay; type: functional; method in brief: as §1
Pseudomonas aeruginosa [28] = assay: Synergistic antibacterial activity against Pseudomonas aeruginosa ATCC […] incubated for 24 hrs in presence of meropenem by checkerboard assay; type: functional
Klebsiella pneumoniae [29] = assay: Synergistic antibacterial activity against Klebsiella pneumoniae ATCC BAA-1705 fractional inhibitory concentration index incubated for 24 hrs in presence of metronidazole by checkerboard assay; type: functional
Pseudomonas aeruginosa [30] = assay: Synergistic antibacterial activity against Pseudomonas aeruginosa ATCC […] fractional inhibitory concentration index incubated for 24 hrs in presence of kanamycin by checkerboard assay; type: functional
Staphylococcus aureus [31] = assay: Synergistic antibacterial activity against methicillin resistant Staphylococcus aureus ATCC BAA-1556 incubated for 24 hrs in presence of clindamycin by checkerboard assay; type: functional; method in brief: as §2
Staphylococcus aureus [32] = assay: Synergistic antibacterial activity against methicillin resistant Staphylococcus aureus ATCC BAA-1556 assessed as fractional inhibitory concentration incubated for 24 hrs in presence of tetracycline by checkerboard assay; type: functional; method in brief: as §2
Pseudomonas aeruginosa [33] = assay: Synergistic antibacterial activity against Pseudomonas aeruginosa ATCC […] fractional inhibitory concentration incubated for 24 hrs in presence of Ciprofloxacin by checkerboard assay; type: functional
Pseudomonas aeruginosa [34] = assay: Synergistic antibacterial activity against Pseudomonas aeruginosa ATCC […] incubated for 24 hrs in presence of levofloxacin by checkerboard assay; type: functional
Staphylococcus aureus [35] = assay: Synergistic antibacterial activity against methicillin resistant Staphylococcus aureus ATCC BAA-1556 assessed as fractional inhibitory concentration index incubated for 24 hrs in presence of tetracycline by checkerboard assay; type: functional; method in brief: as §2
Pseudomonas aeruginosa [36] = assay: Synergistic antibacterial activity against Pseudomonas aeruginosa ATCC […] fractional inhibitory concentration incubated for 24 hrs in presence of metronidazole by checkerboard assay; type: functional

N=C(N)NCCC[C@@H]1NC(=O)[C@H](CCCNC(=N)N)NC(=O)[C@H](CCCNC(=N)N)NC(=O)[C@H](CCCNC(=N)N)NC(=O)[C@H](Cc2c[nH]c3ccccc23)NC(=O)[C@H](Cc2c[nH]c3ccccc23)NC(=O)[C@H](Cc2c[nH]c3ccccc23)NC(=O)[C@H](Cc2c[nH]c3ccccc23)NC(=O)[C@H](CCCNC(=N)N)NC(=O)[C@H](CCCNC(=N)N)NC1=O (cyclo(RRRRRRWWWW))
FIC (Klebsiella pneumoniae [1]): 0.016 | FIC (Klebsiella pneumoniae [2]): 0.0625 | fractional inhibitory concentration index (FICI) (Klebsiella pneumoniae [3]): 0.5 | FIC (Klebsiella pneumoniae [4]): 0.25 | fractional inhibitory concentration index (FICI) (Klebsiella pneumoniae [5]): 0.375 | FIC (Klebsiella pneumoniae [6]): 0.063 | fractional inhibitory concentration index (FICI) (Escherichia coli [7]): 0.313 | fractional inhibitory concentration index (FICI) (Staphylococcus aureus [8]): 0.498 | fractional inhibitory concentration index (FICI) (Escherichia coli [9]): 0.313 | FIC (Escherichia coli [10]): 0.125 | FIC (Pseudomonas aeruginosa [11]): 0.25 | fractional inhibitory concentration index (FICI) (Escherichia coli [12]): 0.375 | FIC (Klebsiella pneumoniae [13]): 0.0625 | FIC (Escherichia coli [14]): 0.063 | fractional inhibitory concentration index (FICI) (Pseudomonas aeruginosa [15]): 0.375 | FIC (Escherichia coli [16]): 0.063 | FIC (Pseudomonas aeruginosa [17]): 0.0156 | FIC (Staphylococcus aureus [18]): 0.248 | MIC (Staphylococcus aureus [19]): 0.25 µg/mL | FIC (Escherichia coli [20]): 0.125 | fractional inhibitory concentration index (FICI) (Klebsiella pneumoniae [21]): 0.5 | MIC (Escherichia coli [22]): 0.5 µg/mL | FIC (Escherichia coli [23]): 0.063 | fractional inhibitory concentration index (FICI) (Escherichia coli [24]): 0.375 | FIC (Klebsiella pneumoniae [25]): 0.125 | TI [26]: 33.1 | fractional inhibitory concentration index (FICI) (Klebsiella pneumoniae [27]): 0.375 | MIC (Pseudomonas aeruginosa [28]): 0.25 µg/mL | fractional inhibitory concentration index (FICI) (Klebsiella pneumoniae [29]): 0.313 | fractional inhibitory concentration index (FICI) (Pseudomonas aeruginosa [30]): 0.266 | MIC (Staphylococcus aureus [31]): 0.031 µg/mL | FIC (Staphylococcus aureus [32]): 0.25 | FIC (Pseudomonas aeruginosa [33]): 0.25 | MIC (Pseudomonas aeruginosa [34]): 0.125 µg/mL | fractional inhibitory concentration index (FICI) (Staphylococcus aureus [35]): 0.5 | FIC (Pseudomonas aeruginosa [36]): 0.125

N=C(N)NCCC[C@@H]1NC(=O)[C@H](CCCNC(=N)N)NC(=O)[C@H](CCCNC(=N)N)NC(=O)[C@H](Cc2c[nH]c3ccccc23)NC(=O)[C@H](Cc2c[nH]c3ccccc23)NC(=O)[C@H](Cc2c[nH]c3ccccc23)NC(=O)[C@H](Cc2c[nH]c3ccccc23)NC(=O)[C@H](CCCNC(=N)N)NC(=O)[C@H](CCCNC(=N)N)NC1=O
FIC (Klebsiella pneumoniae [1]): 0.0039 | FIC (Klebsiella pneumoniae [2]): 0.0625 | fractional inhibitory concentration index (FICI) (Klebsiella pneumoniae [3]): 0.375 | FIC (Klebsiella pneumoniae [4]): 0.125 | fractional inhibitory concentration index (FICI) (Klebsiella pneumoniae [5]): 0.516 | FIC (Klebsiella pneumoniae [6]): 0.0313 | fractional inhibitory concentration index (FICI) (Escherichia coli [7]): 0.375 | fractional inhibitory concentration index (FICI) (Staphylococcus aureus [8]): 0.499 | fractional inhibitory concentration index (FICI) (Escherichia coli [9]): 0.313 | FIC (Escherichia coli [10]): 0.125 | FIC (Pseudomonas aeruginosa [11]): 0.125 | fractional inhibitory concentration index (FICI) (Escherichia coli [12]): 0.375 | FIC (Klebsiella pneumoniae [13]): 0.0625 | FIC (Escherichia coli [14]): 0.125 | fractional inhibitory concentration index (FICI) (Pseudomonas aeruginosa [15]): 0.375 | FIC (Escherichia coli [16]): 0.125 | FIC (Pseudomonas aeruginosa [17]): 0.063 | FIC (Staphylococcus aureus [18]): 0.249 | MIC (Staphylococcus aureus [19]): 0.5 µg/mL | FIC (Escherichia coli [20]): 0.25 | fractional inhibitory concentration index (FICI) (Klebsiella pneumoniae [21]): 0.375 | MIC (Escherichia coli [22]): 1 µg/mL | FIC (Escherichia coli [23]): 0.063 | fractional inhibitory concentration index (FICI) (Escherichia coli [24]): 0.5 | FIC (Klebsiella pneumoniae [25]): 0.0156 | TI [26]: 85 | fractional inhibitory concentration index (FICI) (Klebsiella pneumoniae [27]): 0.375 | MIC (Pseudomonas aeruginosa [28]): 0.125 µg/mL | fractional inhibitory concentration index (FICI) (Klebsiella pneumoniae [29]): 0.281 | fractional inhibitory concentration index (FICI) (Pseudomonas aeruginosa [30]): 0.281 | MIC (Staphylococcus aureus [31]): 0.0312 µg/mL | FIC (Staphylococcus aureus [32]): 0.25 | FIC (Pseudomonas aeruginosa [33]): 0.25 | MIC (Pseudomonas aeruginosa [34]): 0.125 µg/mL | fractional inhibitory concentration index (FICI) (Staphylococcus aureus [35]): 0.5 | FIC (Pseudomonas aeruginosa [36]): 0.25

— ChEMBL document CHEMBL5236607, “Membrane-Active Cyclic Amphiphilic Peptides: Broad-Spectrum Antibacterial Activity Alone and in Combination with Antibiotics” (J Med Chem, 2022)
